Data from ChEMBL document CHEMBL1158589, “Benzimidazole and imidazole inhibitors of histone deacetylases: Synthesis and biological activity” (Bioorg Med Chem Lett, 2010).

What was measured:
[1] = target: T1, Protein deacetylase HDAC6 (Homo sapiens, UniProt Q9UBN7); assay: Inhibition of human recombinant HDAC6
T1 sequence (Q9UBN7 whole entry): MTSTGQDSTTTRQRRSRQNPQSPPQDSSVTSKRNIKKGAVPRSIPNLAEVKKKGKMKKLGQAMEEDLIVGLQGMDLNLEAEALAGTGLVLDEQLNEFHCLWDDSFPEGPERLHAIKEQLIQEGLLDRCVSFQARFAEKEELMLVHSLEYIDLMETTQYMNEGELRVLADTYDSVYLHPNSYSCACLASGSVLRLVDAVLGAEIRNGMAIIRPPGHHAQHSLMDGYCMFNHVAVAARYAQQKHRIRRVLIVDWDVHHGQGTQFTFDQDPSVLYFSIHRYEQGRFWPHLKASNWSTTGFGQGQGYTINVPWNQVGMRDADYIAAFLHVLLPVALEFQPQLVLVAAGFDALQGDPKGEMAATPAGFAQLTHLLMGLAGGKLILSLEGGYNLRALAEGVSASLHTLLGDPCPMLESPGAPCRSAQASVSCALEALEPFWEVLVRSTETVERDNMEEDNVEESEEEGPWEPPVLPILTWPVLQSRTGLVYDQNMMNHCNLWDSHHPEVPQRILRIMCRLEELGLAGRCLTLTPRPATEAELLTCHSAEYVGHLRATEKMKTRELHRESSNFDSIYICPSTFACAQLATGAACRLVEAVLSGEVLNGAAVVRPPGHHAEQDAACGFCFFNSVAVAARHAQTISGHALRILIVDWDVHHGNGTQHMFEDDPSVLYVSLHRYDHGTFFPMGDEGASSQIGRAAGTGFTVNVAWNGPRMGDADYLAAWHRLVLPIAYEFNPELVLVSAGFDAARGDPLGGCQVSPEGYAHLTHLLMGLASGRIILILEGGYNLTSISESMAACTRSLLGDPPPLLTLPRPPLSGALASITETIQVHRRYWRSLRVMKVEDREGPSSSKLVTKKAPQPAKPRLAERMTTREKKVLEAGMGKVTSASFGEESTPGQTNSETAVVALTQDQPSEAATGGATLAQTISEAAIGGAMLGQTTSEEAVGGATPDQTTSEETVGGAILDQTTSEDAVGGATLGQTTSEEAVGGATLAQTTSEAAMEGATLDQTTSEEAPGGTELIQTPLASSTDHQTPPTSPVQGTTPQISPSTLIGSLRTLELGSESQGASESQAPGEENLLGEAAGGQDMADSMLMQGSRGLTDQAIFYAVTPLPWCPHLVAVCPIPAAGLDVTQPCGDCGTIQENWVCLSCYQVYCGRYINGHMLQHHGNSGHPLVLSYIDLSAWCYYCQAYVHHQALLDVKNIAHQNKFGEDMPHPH
Outline: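 Purified recombinant human HDAC-2 or HDAC-6 at known enzyme concentration with tBOC(Ac)-Lys-AMC as substrate. IC50 is the mean of at least three experiments.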

Histone deacetylase 8 = target: T2, Histone deacetylase 8 (Homo sapiens, UniProt Q9BY41); assay: Inhibition of human recombinant HDAC8
T2 sequence (Q9BY41 whole entry): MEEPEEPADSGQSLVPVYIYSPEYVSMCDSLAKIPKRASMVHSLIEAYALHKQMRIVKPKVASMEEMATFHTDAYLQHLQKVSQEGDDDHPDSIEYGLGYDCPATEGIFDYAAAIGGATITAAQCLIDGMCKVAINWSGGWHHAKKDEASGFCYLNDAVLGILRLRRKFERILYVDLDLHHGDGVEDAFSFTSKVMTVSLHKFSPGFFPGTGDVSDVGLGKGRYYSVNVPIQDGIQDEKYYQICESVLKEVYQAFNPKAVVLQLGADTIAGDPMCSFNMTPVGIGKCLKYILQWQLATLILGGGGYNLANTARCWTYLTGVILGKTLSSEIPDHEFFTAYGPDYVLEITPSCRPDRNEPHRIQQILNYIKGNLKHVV

A549 = assay: Cytotoxicity against human A549 cells assessed as NADH level after 72 hrs by MTS cells; assay type: functional, cell-based; conditions: A549, 72 h
Outline: (§1)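 Human A549 lung, HL60 leukemia and PC3 prostate cancer lines incubated with compound for 72 h. Viability read by MTS colorimetric assay from remaining NADH; EC50 calculated; mean of at least two experiments.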

HL-60 = assay: Cytotoxicity against human HL60 cells assessed as NADH level after 72 hrs by MTS cells; assay type: functional, cell-based; conditions: HL-60, 72 h; outline: as §1
PC-3 = assay: Cytotoxicity against human PC3 cells assessed as NADH level after 72 hrs by MTS cells; assay type: functional, cell-based; conditions: PC-3, 72 h; outline: as §1

Compound	IC50 [1] [nM]	IC50 (Histone deacetylase 8) [nM]	EC50 (A549) [nM]	EC50 (HL-60) [nM]	EC50 (PC-3) [nM]
Cc1nc(-c2cccc(/C=C/C(=O)NO)c2)n(CCN2CCOCC2)c1C	160	200	> 50000	1600	5000
Cc1nc(-c2cccc(/C=C/C(=O)NO)c2)n(CCc2ccccc2)c1-c1ccccc1	79	25	1000	300	500
Cc1nc(-c2ccccc2)n(CCc2ccccc2)c1-c1cccc(/C=C/C(=O)NO)c1	79	50			
O=C(/C=C/c1cccc(-c2nc3ccccc3n2CCCc2ccccc2)c1)NO	20	25	12000	1200	4000
COc1ccc(-n2c(-c3cccc(/C=C/C(=O)NO)c3)nc3ccccc32)cc1	63	63	4000	500	1200
Cc1c(-c2ccccc2)nc(-c2cccc(/C=C/C(=O)NO)c2)n1CCc1ccccc1	63	20	800	200	300
Cc1c(Cc2ccccc2)nc(-c2cccc(/C=C/C(=O)NO)c2)n1[C@@H]1CCCN(C)C1	63	79	200	20	100
CCN1CCC[C@@H](n2c(C)nc(C)c2-c2cccc(/C=C/C(=O)NO)c2)C1	400				
O=C(/C=C/c1cccc(-c2nc3ccccc3n2-c2ccc(Cl)cc2)c1)NO	100	50	6300	800	2500
Cc1nc(-c2cccc(/C=C/C(=O)NO)c2)n([C@@H]2CCCN(C(C)C)C2)c1-c1ccccc1	100	40	400	30	200
CCN1CCCC(n2c(-c3cccc(/C=C/C(=O)NO)c3)nc3ccccc32)C1 (racemic)	79	120	500	60	100
O=C(/C=C/c1cccc(-c2nc3ccccc3n2CC2CCNCC2)c1)NO	200	310	> 50000	> 50000	> 50000
C[C@H](c1ccccc1)n1c(-c2cccc(/C=C/C(=O)NO)c2)nc2ccccc21	40	20	16000	3100	10000
O=C(/C=C/c1cccc(-c2nc3ccccc3n2CCN2CCCC2)c1)NO		63	3100	500	600
Cc1c(Cc2ccccc2)nc(-c2cccc(/C=C/C(=O)NO)c2)n1CCN1CCOCC1	79	50	4000	300	1000
O=C(/C=C/c1cccc(-c2nc3ccccc3n2CCN2CCOCC2)c1)NO	160	400	25000	1200	5000
CCN1CCC[C@@H](n2c(-c3cccc(/C=C/C(=O)NO)c3)nc(Cc3ccccc3)c2C)C1	100	50	100	30	40
Cc1nc(-c2cccc(/C=C/C(=O)NO)c2)n(CCc2ccccc2)c1C	63	31	400	80	200
CCN1CCC[C@@H](n2c(-c3cccc(/C=C/C(=O)NO)c3)nc3ccccc32)C1	79	120	200	30	50
CC(C)n1c(-c2cccc(/C=C/C(=O)NO)c2)nc2ccccc21	100	40	5000	1000	2500
CCN1CCC[C@@H](n2c(Cc3ccccc3)nc(C)c2-c2cccc(/C=C/C(=O)NO)c2)C1	500	100			
C[C@@H](c1ccccc1)n1c(-c2cccc(/C=C/C(=O)NO)c2)nc2ccccc21	63	16	31000	3100	16000
O=C(/C=C/c1cccc(-c2nc3ccccc3n2C2CCCCC2)c1)NO	25	50	3100	500	1600
O=C(/C=C/c1cccc(-c2nc3ccccc3n2C2CCCNC2)c1)NO (racemic)	40	160	2500	300	500
CN1CCCC(n2c(-c3cccc(/C=C/C(=O)NO)c3)nc3ccccc32)C1 (racemic)	79	160	500	80	100
O=C(/C=C/c1cccc(-c2nc3ccccc3n2[C@H]2CCCNC2)c1)NO	25	120	2500	300	600
Cc1nc(Cc2ccccc2)n(CCc2ccccc2)c1-c1cccc(/C=C/C(=O)NO)c1	63	63			
CCN1CCC[C@@H](n2c(-c3ccccc3)nc(C)c2-c2cccc(/C=C/C(=O)NO)c2)C1	630	400			
Cc1nc(C)n(CCc2ccccc2)c1-c1cccc(/C=C/C(=O)NO)c1	120	100			
O=C(/C=C/c1cccc(-c2nc3ccccc3n2-c2ccccc2)c1)NO		50	16000	1600	4000
